Source: PubChem BioAssay
The list is not random: actives were taken first. Their share in the collection is about 9%.
Htt clearance: mutant huntingtin protein clearance; HeLa Exon1htt(103Q)mCFP, aggregate imaging; zero = plate's median compound well; AID 853; hit rate 0.42% among 47,000; inhibition, % at 1.5 µM;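 active = inhibition of aggregate fluorescence above about 70%, also judged a hit by eye on the cell image, limit read from the data, passing the limit was not always enough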;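 note: cells exposed to compound for three days before fixation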
M1 antagonist: M1 muscarinic receptor (rat) antagonism. P08482. CHO-M1 cells, Fluo-4 calcium, ACh EC80 antagonist mode; stronger effect = lower value. hit rate 3.4% among 64,000. B-score at 10 µM;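 active = calcium fluorescence response, raw or row-and-column corrected B-score, differing from the plate sample mean either way at a set confidence level, mostly lower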
AP ELISA ortho: alternative pathway complement inhibition, orthogonal assay. hit rate 0.08% among 62,000. Human serum alternative complement pathway, LPS-coated ELISA, C3 deposition; tested in compound mixtures. inhibition, % at 5 µM;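 active = inhibition above 30% in each of the two pooled mixtures holding the compound, so the lower value exceeds 30%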;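 note: 0% = serum in Mg-EGTA without compound and 100% = EDTA serum blank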
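Assay system: human serum alternative complement pathway, C3 deposition on LPS-coated wells; Dosing: 5 µM per compound in ten-compound mixtures; Detection: Anti-C3 ELISA, OD 450 nm; Buffer or medium: Mg2+-EGTA GVB++ buffer containing human serum at 1:15 dilution; Timing: 1 h at 37 °C; Replication: two different pools per compound.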
D1 allo mod: D1 dopamine receptor (human) allosteric modulation. P21728. HEK293 D1, CRE-luciferase, dopamine EC30 potentiation; actives deviate in either direction. B-score at 10 µM. hit rate 5.9% among 58,000. AID 641;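 active = luminescence count or its row- and column-corrected plate score outside the 99.7% band of the plate's sample wells, on either side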
Target sequence (P21728 whole entry, looked up): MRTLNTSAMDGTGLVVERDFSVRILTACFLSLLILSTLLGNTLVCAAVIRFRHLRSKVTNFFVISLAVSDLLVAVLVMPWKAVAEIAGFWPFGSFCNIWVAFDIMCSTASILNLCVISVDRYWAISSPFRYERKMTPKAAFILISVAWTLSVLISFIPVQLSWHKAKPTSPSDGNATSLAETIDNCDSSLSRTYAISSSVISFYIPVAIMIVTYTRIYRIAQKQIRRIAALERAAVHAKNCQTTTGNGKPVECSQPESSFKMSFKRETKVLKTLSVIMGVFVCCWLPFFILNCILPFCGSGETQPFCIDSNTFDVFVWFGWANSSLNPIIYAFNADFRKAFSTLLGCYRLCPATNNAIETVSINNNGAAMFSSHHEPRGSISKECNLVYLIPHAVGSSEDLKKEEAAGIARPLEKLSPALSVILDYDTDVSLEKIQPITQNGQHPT
M1 ag: M1 muscarinic receptor agonism; CHO-M1 cells, Fluo-4 calcium fluorescence, agonist mode; stronger effect = higher value; B-score at 10 µM; hit rate 3% among 64,000; AID 626;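 active = fluorescence rise, raw or as B-score row- and column-corrected plate score, outside the 99.7% band of its plate's samples, either direction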
D1 PAM confirm: D1 receptor (human) allosteric modulation, confirmed. hit rate 88% among 2,200. HEK293 D1 CRE-luciferase, dopamine EC30 potentiation; stronger effect = higher value. shares compounds with D1 allo mod. luminescence at 10 µM;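 active = luminescence in either of two replicates above the same-plate mean plus 3 SD of the low-dose dopamine control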
D1 no dopamine: D1 (human) signaling in absence of dopamine; shares compounds with D1 allo mod; HEK293 D1 CRE-luciferase, luminescence, no dopamine; stronger effect = higher value; luminescence at 10 µM; hit rate 0.8% among 1,900; AID 646; in the data active = luminescence above about 3900
Isoprot counter: isoproterenol response counter-screen activity for D1 modulators | hit rate 63% among 2,200 | HEK293 D1 CRE-luciferase, isoproterenol EC30 counter-screen | shares compounds with D1 allo mod | calls only at 10 µM | AID 647;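 active = luminescence in either replicate above plate mean of wells with a partly effective reference agonist dose plus 3 SD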;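 note: isoproterenol raises cAMP through native beta-adrenoceptor Gs so signal bypasses D1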
* marks the source's active call; other numbers are inactive results.

How did CCOC(=O)c1c(N)n[nH]c1-c1ccc(OC)cc1 do in these assays?
Htt clearance: -40.8; M1 antagonist: 0.104; AP ELISA ortho: 2.5; D1 allo mod: 8.95*; M1 ag: -1.3; D1 PAM confirm: 16256*; Isoprot counter: active

What do the screens show for `CCOC(=O)CN=C1CC(C)(C)CC2=C1Sc1ncnc(N(C)C)c1N2`?
Htt clearance: -17.4; M1 antagonist: -1.36; AP ELISA ortho: 2.6; D1 allo mod: 5.43*; M1 ag: 8.2*; D1 PAM confirm: 10372*; D1 no dopamine: 1464; Isoprot counter: active

How did C=CCn1c(Br)nc2c1c(=O)n(C)c(=O)n2C do in these assays?
Htt clearance: -66.3; M1 antagonist: -0.346; AP ELISA ortho: -3.1; D1 allo mod: 0.236; M1 ag: -0.389

Results for Cc1ccc(Cn2c(Sc3ncccn3)nc3c2c(=O)[nH]c(=O)n3C)cc1 ?
M1 antagonist: 0.413; AP ELISA ortho: 0.1; D1 allo mod: 1.43; M1 ag: 0.0243

How did Cc1ccc(N2CCCn3c2nc2c3c(=O)n(CC(=O)OCc3ccccc3)c(=O)n2C)cc1C do in these assays?
M1 antagonist: -0.225; AP ELISA ortho: -2.6; D1 allo mod: -1.38; M1 ag: -0.367

How did CCOC(=O)c1cccc(NC(=O)CCc2nc(-c3ccccc3F)no2)c1 do in these assays?
Htt clearance: -23.2; M1 antagonist: 0.256; AP ELISA ortho: 8.6; D1 allo mod: 3.03*; M1 ag: -0.775; D1 PAM confirm: 7612; D1 no dopamine: 2088; Isoprot counter: inactive

What do the screens show for `CCOC(=O)C1CCCN(C(=O)COC(=O)C2=COCCO2)C1` (centres undefined)?
M1 antagonist: -0.239; AP ELISA ortho: 2.0; D1 allo mod: -0.605; M1 ag: 0.147

What do the screens show for `O=C(CC1(O)C(=O)Nc2cc(Cl)cc(Cl)c21)c1ccncc1` (centres undefined)?
AP ELISA ortho: 4.5; D1 allo mod: 3.54*; D1 PAM confirm: 7604; D1 no dopamine: 1960; Isoprot counter: inactive

How did CCOC(=O)c1cnc(-n2nc(C)cc2C)nc1Nc1ccc(N(C)C)cc1 do in these assays?
M1 antagonist: -1.2; AP ELISA ortho: -10.7; D1 allo mod: 12.4*; M1 ag: 1.37; D1 PAM confirm: 12468*; D1 no dopamine: 1584; Isoprot counter: active

How did Cc1cccc(-c2nnc3n2N=C(c2ccccc2Br)CS3)c1 do in these assays?
M1 antagonist: -0.603; AP ELISA ortho: -19.7; D1 allo mod: 8.15*; M1 ag: 0.00244; D1 PAM confirm: 17404*; D1 no dopamine: 1544; Isoprot counter: active

How did Cc1nnc(NC(=O)c2cccc(Br)c2)s1 do in these assays?
Htt clearance: 39.6

Results for OC[C@H]1O[C@@H](n2cnc3c(NC4CCCC4)ncnc32)[C@H](O)[C@@H]1O ?
M1 antagonist: 0.181; AP ELISA ortho: -9.0; D1 allo mod: 5.48*; M1 ag: -0.163; D1 PAM confirm: 7504*; D1 no dopamine: 2116; Isoprot counter: active

How did COc1ccc(CCNc2c(N)n(Cc3ccccc3)c(=O)[nH]c2=O)cc1OC do in these assays?
Htt clearance: 51.3; M1 antagonist: -0.111; AP ELISA ortho: 1.4; D1 allo mod: 4.74*; M1 ag: -1.02; D1 PAM confirm: 14452*; D1 no dopamine: 1596; Isoprot counter: active

Results for CCOC(=O)N1CCC(n2c(SCC(=O)N3CCC(C)CC3)nc3ccccc3c2=O)CC1 ?
Htt clearance: 13.4

What do the screens show for `CCC1Oc2ccc(C)cc2N(CC(=O)NCCN2C(C)CCCC2C)C1=O` (centres undefined)?
M1 antagonist: -1.82; AP ELISA ortho: 5.5; D1 allo mod: 4.98*; M1 ag: 0.316; D1 PAM confirm: 4656; D1 no dopamine: 1552; Isoprot counter: inactive

What do the screens show for `Nc1nc2n(n1)C(c1ccccc1)CC(c1ccc(F)cc1)N2` (centres undefined)?
Htt clearance: -49.6; M1 antagonist: -0.589; AP ELISA ortho: 2.6; D1 allo mod: 6.03*; M1 ag: 0.0391; D1 PAM confirm: 11012*; D1 no dopamine: 1632; Isoprot counter: inactive

What do the screens show for `Cc1ccc(NS(C)(=O)=O)c(C(=O)c2ccccc2)c1`?
Htt clearance: -8.6

What do the screens show for `CCN(CC(=O)Nc1c(C(=O)OC)[nH]c2ccccc12)c1ccc2c(c1)OCO2`?
M1 antagonist: 0.804; AP ELISA ortho: 0.2; D1 allo mod: 8.27*; M1 ag: 1.81; D1 PAM confirm: 11912*; D1 no dopamine: 1772; Isoprot counter: active

Results for CC(C)n1c(SCc2ccc(Cl)cc2)nc2c1c(=O)[nH]c(=O)n2C ?
Htt clearance: 18.6; M1 antagonist: 0.0925; AP ELISA ortho: -2.9; D1 allo mod: 1.87; M1 ag: -0.144

Results for O=S(=O)(NCC(c1cccnc1)N1CCN(c2ccccc2)CC1)c1cc(F)ccc1F (centres undefined) ?
M1 antagonist: -0.612; AP ELISA ortho: 16.6; D1 allo mod: -0.538; M1 ag: -0.104

How did COc1ccccc1OCC(=O)Nc1ccccc1C(=O)NCc1ccco1 do in these assays?
Htt clearance: 8.8

What do the screens show for `COc1ccc(-c2noc(COc3ccccc3OC)n2)cc1OC`?
M1 antagonist: -0.247; AP ELISA ortho: 7.6; D1 allo mod: 10.9*; M1 ag: 0.117; D1 PAM confirm: 17132*; D1 no dopamine: 1668; Isoprot counter: active

Results for CC(C)CCn1c(SCc2ccc(Cl)cc2)nc2c1c(=O)[nH]c(=O)n2C ?
Htt clearance: 56.3; M1 antagonist: 0.00186; AP ELISA ortho: 10.1; D1 allo mod: 13.6*; M1 ag: 0.4; D1 PAM confirm: 13248*; Isoprot counter: active

How did COCC(C)NS(=O)(=O)c1ccc(NC(=O)C(Cc2ccccc2)NC(N)=O)cc1 (centres undefined) do in these assays?
Htt clearance: 9.3; M1 antagonist: -0.0757; AP ELISA ortho: 2.1; D1 allo mod: 0.486; M1 ag: 0.196

Results for O=C(CSc1nc2c(c(=O)[nH]1)CCCC2)Nc1ccc(Cl)cc1F ?
M1 antagonist: 0.486; AP ELISA ortho: 12.1; D1 allo mod: -0.697; M1 ag: 2.23

How did Cc1cccc(C)c1NC(=O)N1CCC(N2CCCCC2)CC1 do in these assays?
M1 antagonist: -0.337; AP ELISA ortho: 16.5; D1 allo mod: 0.148; M1 ag: 0.231

Results for Cc1ccccc1OCCCCCn1ccnc1 ?
Htt clearance: -74.0; M1 antagonist: -0.0444; AP ELISA ortho: 8.1; D1 allo mod: -0.434; M1 ag: -0.691

What do the screens show for `CS(=O)(=O)N(CC(=O)Nc1cccc(F)c1)Cc1ccccc1`?
Htt clearance: -78.2; M1 antagonist: -0.578; AP ELISA ortho: 12.1; D1 allo mod: -0.658; M1 ag: -0.154
